Data taken from ChEMBL document CHEMBL3046055, “Synthesis and herbicidal activity of novel N-(2,2,2)-trifluoroethylpyrazole derivatives” (J Agric Food Chem, 2010).

Columns and labels:
[1] = system: Zea mays; test: Toxicity against Zea mays var. SHEN DAN 17 (maize) assessed induction of crop injury at 800 g ai/ha using pre-emergence treatment protocol under field trials conditions measured 30 days post soil treatment; assay type: organism-based; details: in vivo, other, 720 h
Outline: (§1)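 Pre-emergence application to soil surface within 24 h after maize planting, at 300, 400, 600 or 800 g a.i. ha^-1. Fresh weight of aerial plant parts measured 30 days later; percentage inhibition calculated relative to water-sprayed control.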

[2] = system: Zea mays; test: Toxicity against Zea mays var. SHEN DAN 17 (maize) assessed induction of crop injury at 600 g ai/ha using pre-emergence treatment protocol under field trials conditions measured 30 days post soil treatment; assay type: organism-based; details: in vivo, other, 720 h; outline: as §1
[3] = system: Convolvulus arvensis; test: Herbicidal activity against Convolvulus arvensis assessed as inhibition of fresh weed plant weights at 800 g ai/ha using pre-emergence treatment protocol under field trials conditions measured 30 days post soil treatment relative to untreated control; assay type: functional; details: 720 h
Outline: (§2)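 Field pre-emergence trial. Treatments were applied to the soil surface within 24 h after maize planting, at 300, 400, 600 and 800 g a.i. ha^-1. Fresh weight of aerial plant parts was measured 30 days later, and percent inhibition calculated relative to the water-sprayed control.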

[4] = system: Convolvulus arvensis; test: Herbicidal activity against Convolvulus arvensis assessed as inhibition of fresh weed plant weights at 600 g ai/ha using pre-emergence treatment protocol under field trials conditions measured 30 days post soil treatment relative to untreated control; assay type: functional; details: 720 h; outline: as §2
[5] = system: Convolvulus arvensis; test: Herbicidal activity against Convolvulus arvensis assessed as inhibition of fresh weed plant weights at 300 g ai/ha using pre-emergence treatment protocol under field trials conditions measured 30 days post soil treatment relative to untreated control; assay type: functional; details: 720 h; outline: as §2
[6] = system: Portulaca oleracea; test: Herbicidal activity against Portulaca oleracea assessed as inhibition of fresh weed plant weights at 600 g ai/ha using pre-emergence treatment protocol under field trials conditions measured 30 days post soil treatment relative to untreated control; assay type: functional; details: 720 h; outline: as §2
[7] = system: Portulaca oleracea; test: Herbicidal activity against Portulaca oleracea assessed as inhibition of fresh weed plant weights at 300 g ai/ha using pre-emergence treatment protocol under field trials conditions measured 30 days post soil treatment relative to untreated control; assay type: functional; details: 720 h; outline: as §2
[8] = system: Eleusine indica; test: Herbicidal activity against Eleusine indica assessed as inhibition of fresh weed plant weights at 800 g ai/ha using pre-emergence treatment protocol under field trials conditions measured 30 days post soil treatment relative to untreated control; assay type: functional; details: 720 h; outline: as §2
[9] = system: Eleusine indica; test: Herbicidal activity against Eleusine indica assessed as inhibition of fresh weed plant weights at 600 g ai/ha using pre-emergence treatment protocol under field trials conditions measured 30 days post soil treatment relative to untreated control; assay type: functional; details: 720 h; outline: as §2
[10] = system: Eleusine indica; test: Herbicidal activity against Eleusine indica assessed as inhibition of fresh weed plant weights at 400 g ai/ha using pre-emergence treatment protocol under field trials conditions measured 30 days post soil treatment relative to untreated control; assay type: functional; details: 720 h; outline: as §2
[11] = system: Echinochloa crus-galli; test: Herbicidal activity against Echinochloa crus-galli (barnyard grass) assessed as inhibition of fresh weed plant weights at 600 g ai/ha using pre-emergence treatment protocol under field trials conditions measured 30 days post soil treatment relative to untreated control; assay type: functional; details: 720 h; outline: as §2
[12] = system: Echinochloa crus-galli; test: Herbicidal activity against Echinochloa crus-galli (barnyard grass) assessed as inhibition of fresh weed plant weights at 400 g ai/ha using pre-emergence treatment protocol under field trials conditions measured 30 days post soil treatment relative to untreated control; assay type: functional; details: 720 h; outline: as §2
[13] = system: Portulaca oleracea; test: Herbicidal activity against Portulaca oleracea assessed as inhibition of fresh weed plant weights at 600 g ai/ha using pre-emergence treatment protocol under greenhouse conditions relative to untreated control; assay type: functional
Outline: (§3)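 Pre-emergence test in plastic pots kept in a greenhouse at 22-25 °C. Fresh weight of aerial plant parts was measured 20 days later, and percent inhibition calculated relative to water-sprayed controls. Metolachlor served as the positive control. Three replicates were run per concentration.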

[14] = system: Portulaca oleracea; test: Herbicidal activity against Portulaca oleracea assessed as inhibition of fresh weed plant weights at 300 g ai/ha using pre-emergence treatment protocol under greenhouse conditions relative to untreated control; assay type: functional; outline: as §3
[15] = system: Portulaca oleracea; test: Herbicidal activity against Portulaca oleracea assessed as inhibition of fresh weed plant weights at 150 g ai/ha using pre-emergence treatment protocol under greenhouse conditions relative to untreated control; assay type: functional; outline: as §3
[16] = system: Echinochloa crus-galli; test: Herbicidal activity against Echinochloa crus-galli (barnyard grass) assessed as inhibition of fresh weed plant weights at 300 g ai/ha using pre-emergence treatment protocol under greenhouse conditions relative to untreated control; assay type: functional; outline: as §3
[17] = system: Echinochloa crus-galli; test: Herbicidal activity against Echinochloa crus-galli (barnyard grass) assessed as inhibition of fresh weed plant weights at 150 g ai/ha using pre-emergence treatment protocol under greenhouse conditions relative to untreated control; assay type: functional; outline: as §3
[18] = system: Digitaria sanguinalis; test: Herbicidal activity against Digitaria sanguinalis (hairy crabgrass) assessed as inhibition of fresh weed plant weights at 300 g ai/ha using pre-emergence treatment protocol under greenhouse conditions relative to untreated control; assay type: functional; outline: as §3
[19] = system: Digitaria sanguinalis; test: Herbicidal activity against Digitaria sanguinalis (hairy crabgrass) assessed as inhibition of fresh weed plant weights at 150 g ai/ha using pre-emergence treatment protocol under greenhouse conditions relative to untreated control; assay type: functional; outline: as §3
[20] = system: Eleusine indica; test: Herbicidal activity against Eleusine indica assessed as inhibition of fresh weed plant weights at 600 g ai/ha using pre-emergence treatment protocol under greenhouse conditions relative to untreated control; assay type: functional; outline: as §3
[21] = system: Portulaca oleracea; test: Herbicidal activity against Portulaca oleracea assessed as inhibition of root growth at […] measured 7 days post treatment; assay type: functional; parameters: dose or concentration left out as unconfirmed; details: 168 h, read-out: GI
[22] = system: Echinochloa crus-galli; test: Herbicidal activity against Echinochloa crus-galli (barnyard grass) assessed as inhibition of fresh weed plant weights at 600 g ai/ha using pre-emergence treatment protocol under greenhouse conditions relative to untreated control; assay type: functional; outline: as §3
[23] = system: Digitaria sanguinalis; test: Herbicidal activity against Digitaria sanguinalis (hairy crabgrass) assessed as inhibition of fresh weed plant weights at 800 g ai/ha using pre-emergence treatment protocol under field trials conditions measured 30 days post soil treatment relative to untreated control; assay type: functional; details: 720 h; outline: as §2
[24] = system: Digitaria sanguinalis; test: Herbicidal activity against Digitaria sanguinalis (hairy crabgrass) assessed as inhibition of fresh weed plant weights at 300 g ai/ha using pre-emergence treatment protocol under field trials conditions measured 30 days post soil treatment relative to untreated control; assay type: functional; details: 720 h; outline: as §2
[25] = system: Brassica rapa subsp. oleifera; test: Toxicity against Brassica rapa subsp. oleifera var. JING GUAN 1 assessed as inhibition of fresh weed plant weights at 600 g ai/ha using pre-emergence treatment protocol under greenhouse conditions relative to untreated control; assay type: organism-based; details: in vivo, other; outline: as §3
[26] = system: Brassica rapa subsp. oleifera; test: Toxicity against Brassica rapa subsp. oleifera var. JING GUAN 1 assessed as inhibition of fresh weed plant weights at 300 g ai/ha using pre-emergence treatment protocol under greenhouse conditions relative to untreated control; assay type: organism-based; details: in vivo, other; outline: as §3
[27] = system: Brassica rapa subsp. oleifera; test: Toxicity against Brassica rapa subsp. oleifera var. JING GUAN 1 assessed as inhibition of fresh weed plant weights at 150 g ai/ha using pre-emergence treatment protocol under greenhouse conditions relative to untreated control; assay type: organism-based; details: in vivo, other; outline: as §3
[28] = system: Echinochloa crus-galli; test: Herbicidal activity against Echinochloa crus-galli (barnyard grass) assessed as inhibition of shoot growth at […] measured 7 days post treatment; assay type: functional; parameters: dose or concentration left out as unconfirmed; details: 168 h, read-out: GI
[29] = system: Portulaca oleracea; test: Herbicidal activity against Portulaca oleracea assessed as inhibition of shoot growth at […] measured 7 days post treatment; assay type: functional; details: 168 h, read-out: GI
Outline: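 Petri-dish agar assay. A 10 g/L stock of compound in acetone was mixed into molten agar; the untreated control was agar without compound. Seeds were placed on the agar surface and the cups were covered with glass lids. Incubation was 25 ± 1 °C, 50-55% RH, 12 h light/12 h dark, for 7 days. Root and shoot lengths were measured and growth inhibition calculated against the control, in three replicates.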

## Cc1nn(CC(F)(F)F)c(CS(=O)(=O)C2=NOC(C)(C)C2)c1Cl
[1]
  Activity: 0%
[2]
  Activity: 0%
[3]
  inhibition at 800 g/ha: 40%
[4]
  inhibition at 600 g/ha: 27%
[5]
  inhibition at 300 g/ha: 14%
[6]
  inhibition at 600 g/ha: 95%
[7]
  inhibition at 300 g/ha: 80%
[8]
  inhibition at 800 g/ha: 99%
[9]
  inhibition at 600 g/ha: 98%
[10]
  inhibition at 400 g/ha: 98%
[11]
  inhibition at 600 g/ha: 100%
[12]
  inhibition at 400 g/ha: 100%
[13]
  inhibition at 600 g/ha: 99%
[14]
  inhibition at 300 g/ha: 97%
[15]
  inhibition at 150 g/ha: 70%
[16]
  inhibition at 300 g/ha: 100%
[17]
  inhibition at 150 g/ha: 100%
[18]
  inhibition at 300 g/ha: 97%
[19]
  inhibition at 150 g/ha: 86%
[20]
  inhibition at 600 g/ha: 100%
[21]
  inhibition of growth: 63%
[22]
  inhibition at 600 g/ha: 100%
[23]
  inhibition at 800 g/ha: 100%
[24]
  inhibition at 300 g/ha: 95%
[25]
  inhibition (INH): 11%
[26]
  inhibition (INH): 12%
[27]
  inhibition (INH): 7%
[28]
  inhibition of growth: 84%
[29]
  inhibition of growth at 100000 µg/mL: 54%
